We go through nine molecules from ChEMBL document CHEMBL1134488, “Potent reversible inhibitors of the protein tyrosine phosphatase CD45” (J Med Chem, 2001).

Structures are written as SMILES. Bounds are passed on as bounds.

For one test, the target named is Cathepsin S (Homo sapiens, UniProt P25774). In words: Inhibitory concentration against Cathepsin S. The gist of the method: (§1)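 Cysteine protease assays. Peptide substrates were CBZ-L-lysine p-nitrophenyl ester, Z-Phe-Arg-NH-Mec and Z-Val-Val-Arg-NH-Mec. Values are means of experiments run in triplicate, given in µM.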
Chain of Cathepsin S (P25774 whole entry): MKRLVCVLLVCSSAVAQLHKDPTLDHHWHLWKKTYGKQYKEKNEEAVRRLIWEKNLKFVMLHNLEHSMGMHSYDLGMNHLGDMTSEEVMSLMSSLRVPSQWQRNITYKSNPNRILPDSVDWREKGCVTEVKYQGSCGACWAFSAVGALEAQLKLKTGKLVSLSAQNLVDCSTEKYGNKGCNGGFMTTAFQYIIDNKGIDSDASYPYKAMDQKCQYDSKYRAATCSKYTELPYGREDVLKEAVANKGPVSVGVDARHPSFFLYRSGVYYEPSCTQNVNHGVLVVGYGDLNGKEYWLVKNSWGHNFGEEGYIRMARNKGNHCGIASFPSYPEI
A further test concerns the target Cathepsin B (Homo sapiens, UniProt P07858). Nature of the test: Inhibitory concentration against Cathepsin B. A digest of the protocol:
as §1

For test [1], the target named is T1, Tyrosine-protein phosphatase non-receptor type 13 (Homo sapiens, UniProt Q12923). In words: Inhibitory concentration against FAP-1 pNPP.
T1 sequence (Q12923 whole entry): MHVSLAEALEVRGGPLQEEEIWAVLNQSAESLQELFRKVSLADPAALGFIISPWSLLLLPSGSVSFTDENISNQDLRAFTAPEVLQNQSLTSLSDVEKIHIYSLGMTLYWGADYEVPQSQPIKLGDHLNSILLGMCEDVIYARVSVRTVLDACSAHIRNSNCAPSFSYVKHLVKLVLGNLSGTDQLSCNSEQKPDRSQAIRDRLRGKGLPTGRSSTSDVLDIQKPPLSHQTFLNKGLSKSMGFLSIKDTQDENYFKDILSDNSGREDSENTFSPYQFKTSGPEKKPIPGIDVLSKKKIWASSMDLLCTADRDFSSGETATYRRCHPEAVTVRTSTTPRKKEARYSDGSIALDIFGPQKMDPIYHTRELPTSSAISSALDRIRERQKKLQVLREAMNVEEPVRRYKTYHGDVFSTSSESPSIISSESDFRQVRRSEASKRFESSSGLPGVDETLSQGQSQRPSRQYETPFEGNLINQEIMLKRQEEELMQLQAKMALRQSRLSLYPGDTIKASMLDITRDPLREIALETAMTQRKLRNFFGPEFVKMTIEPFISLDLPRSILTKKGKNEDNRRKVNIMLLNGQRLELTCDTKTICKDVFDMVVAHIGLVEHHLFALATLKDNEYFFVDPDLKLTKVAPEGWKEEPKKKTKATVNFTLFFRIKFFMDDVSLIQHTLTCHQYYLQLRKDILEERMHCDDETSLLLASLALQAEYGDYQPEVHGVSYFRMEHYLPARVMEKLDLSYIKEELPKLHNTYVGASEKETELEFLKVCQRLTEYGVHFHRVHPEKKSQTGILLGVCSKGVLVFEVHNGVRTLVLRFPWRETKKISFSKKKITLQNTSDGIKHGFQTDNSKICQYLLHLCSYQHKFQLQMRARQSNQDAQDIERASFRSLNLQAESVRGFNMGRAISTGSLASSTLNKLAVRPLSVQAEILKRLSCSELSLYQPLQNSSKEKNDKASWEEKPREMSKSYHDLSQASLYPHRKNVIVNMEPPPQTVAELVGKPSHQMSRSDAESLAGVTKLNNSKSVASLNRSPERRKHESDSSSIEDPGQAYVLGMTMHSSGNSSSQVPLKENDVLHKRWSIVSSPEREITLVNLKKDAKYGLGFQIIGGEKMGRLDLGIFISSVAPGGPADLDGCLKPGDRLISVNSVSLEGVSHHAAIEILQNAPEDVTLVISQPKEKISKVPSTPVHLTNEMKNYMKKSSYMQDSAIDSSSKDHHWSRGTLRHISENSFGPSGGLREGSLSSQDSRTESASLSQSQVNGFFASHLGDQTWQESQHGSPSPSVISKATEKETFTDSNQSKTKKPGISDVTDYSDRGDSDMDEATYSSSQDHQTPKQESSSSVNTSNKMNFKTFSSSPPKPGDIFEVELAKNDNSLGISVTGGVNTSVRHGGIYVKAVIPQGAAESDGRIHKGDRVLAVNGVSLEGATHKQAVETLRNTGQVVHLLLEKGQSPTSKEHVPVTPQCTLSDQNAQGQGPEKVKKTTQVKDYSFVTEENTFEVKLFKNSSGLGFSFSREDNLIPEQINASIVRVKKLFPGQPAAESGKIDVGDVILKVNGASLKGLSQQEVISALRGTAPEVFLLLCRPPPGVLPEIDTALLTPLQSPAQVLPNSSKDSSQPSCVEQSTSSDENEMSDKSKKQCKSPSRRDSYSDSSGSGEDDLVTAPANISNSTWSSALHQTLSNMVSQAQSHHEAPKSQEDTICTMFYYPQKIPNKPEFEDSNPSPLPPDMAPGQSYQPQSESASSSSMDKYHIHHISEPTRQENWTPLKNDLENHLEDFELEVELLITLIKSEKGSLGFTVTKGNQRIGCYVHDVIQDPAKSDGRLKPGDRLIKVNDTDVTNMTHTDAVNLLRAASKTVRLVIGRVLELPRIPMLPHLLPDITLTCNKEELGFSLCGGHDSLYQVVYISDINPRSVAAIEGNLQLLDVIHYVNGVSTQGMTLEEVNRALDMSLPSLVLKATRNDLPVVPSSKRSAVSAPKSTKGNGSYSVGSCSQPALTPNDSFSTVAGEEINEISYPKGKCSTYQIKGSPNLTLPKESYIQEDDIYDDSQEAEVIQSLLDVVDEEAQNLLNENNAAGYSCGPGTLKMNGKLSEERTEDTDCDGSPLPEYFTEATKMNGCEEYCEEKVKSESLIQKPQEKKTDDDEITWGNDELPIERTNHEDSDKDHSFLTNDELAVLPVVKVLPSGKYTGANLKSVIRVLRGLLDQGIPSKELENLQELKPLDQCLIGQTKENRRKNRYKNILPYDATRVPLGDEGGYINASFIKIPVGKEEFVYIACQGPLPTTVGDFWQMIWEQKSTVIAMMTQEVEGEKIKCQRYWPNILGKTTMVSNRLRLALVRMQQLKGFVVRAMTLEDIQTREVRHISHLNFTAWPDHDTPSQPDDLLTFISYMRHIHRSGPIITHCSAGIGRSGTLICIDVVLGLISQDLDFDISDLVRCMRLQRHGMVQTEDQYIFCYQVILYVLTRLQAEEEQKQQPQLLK
For test [2], the target named is T1, Tyrosine-protein phosphatase non-receptor type 13. Nature of the test: Inhibitory concentration against FAP-1 using lck-10 mer as substrate.
The subject of test [3] is T-cell. In words: Cytotoxicity measured against human T-cells. It is filed as functional.
Test [4] relates to T-cell. Nature of the test: In vitro inhibition of human T-cell proliferation. It is filed as functional, cell-based.
The next test concerns the target Procathepsin L (Homo sapiens, UniProt P07711). In words: Inhibitory concentration against Cathepsin L. The gist of the method:
as §1

Test [5] deals with T2, Receptor-type tyrosine-protein phosphatase C (Homo sapiens, UniProt P08575).
T2 sequence (P08575 whole entry): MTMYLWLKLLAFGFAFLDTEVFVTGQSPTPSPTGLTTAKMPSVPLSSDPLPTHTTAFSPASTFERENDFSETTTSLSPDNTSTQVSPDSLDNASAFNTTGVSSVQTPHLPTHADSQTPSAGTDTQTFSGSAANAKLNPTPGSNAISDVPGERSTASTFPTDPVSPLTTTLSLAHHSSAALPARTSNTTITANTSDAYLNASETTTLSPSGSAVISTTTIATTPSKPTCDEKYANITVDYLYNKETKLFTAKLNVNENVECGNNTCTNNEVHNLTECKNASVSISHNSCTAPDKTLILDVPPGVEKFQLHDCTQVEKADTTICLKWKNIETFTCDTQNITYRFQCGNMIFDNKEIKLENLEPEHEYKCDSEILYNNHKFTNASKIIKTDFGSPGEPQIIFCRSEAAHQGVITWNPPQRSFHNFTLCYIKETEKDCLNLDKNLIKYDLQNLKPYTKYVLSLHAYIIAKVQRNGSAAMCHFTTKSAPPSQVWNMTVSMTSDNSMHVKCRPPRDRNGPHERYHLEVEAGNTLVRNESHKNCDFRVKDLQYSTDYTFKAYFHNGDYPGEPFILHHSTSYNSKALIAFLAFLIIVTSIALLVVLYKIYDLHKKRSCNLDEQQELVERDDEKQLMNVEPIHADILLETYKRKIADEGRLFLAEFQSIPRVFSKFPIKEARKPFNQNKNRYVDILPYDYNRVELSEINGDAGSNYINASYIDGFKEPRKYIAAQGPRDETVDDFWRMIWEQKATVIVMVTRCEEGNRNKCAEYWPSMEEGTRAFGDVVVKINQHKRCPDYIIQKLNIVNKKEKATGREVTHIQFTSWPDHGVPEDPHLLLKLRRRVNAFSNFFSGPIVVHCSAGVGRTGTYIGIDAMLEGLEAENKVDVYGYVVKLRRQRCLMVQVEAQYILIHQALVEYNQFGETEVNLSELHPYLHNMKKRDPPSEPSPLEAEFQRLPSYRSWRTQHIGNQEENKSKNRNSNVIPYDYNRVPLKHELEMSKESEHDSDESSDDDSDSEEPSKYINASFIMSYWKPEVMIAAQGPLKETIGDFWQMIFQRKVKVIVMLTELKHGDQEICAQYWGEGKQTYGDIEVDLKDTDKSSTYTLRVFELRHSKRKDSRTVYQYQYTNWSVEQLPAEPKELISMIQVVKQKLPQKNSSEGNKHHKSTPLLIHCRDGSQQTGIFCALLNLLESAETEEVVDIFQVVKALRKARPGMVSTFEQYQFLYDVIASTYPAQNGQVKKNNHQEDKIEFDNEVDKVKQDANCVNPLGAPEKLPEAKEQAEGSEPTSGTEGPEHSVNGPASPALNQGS
In words: Inhibitory concentration against CD45 protein-tyrosine phosphatase using lck-10mer as substrate.

The target in test [6] is T1, Tyrosine-protein phosphatase non-receptor type 13. Nature of the test: Inhibitory concentration against FAP-1 using lck-10mer as substrate.
The target of test [7] is T3, Tyrosine-protein phosphatase non-receptor type 1 (Homo sapiens, UniProt P18031).
T3 sequence (P18031 whole entry): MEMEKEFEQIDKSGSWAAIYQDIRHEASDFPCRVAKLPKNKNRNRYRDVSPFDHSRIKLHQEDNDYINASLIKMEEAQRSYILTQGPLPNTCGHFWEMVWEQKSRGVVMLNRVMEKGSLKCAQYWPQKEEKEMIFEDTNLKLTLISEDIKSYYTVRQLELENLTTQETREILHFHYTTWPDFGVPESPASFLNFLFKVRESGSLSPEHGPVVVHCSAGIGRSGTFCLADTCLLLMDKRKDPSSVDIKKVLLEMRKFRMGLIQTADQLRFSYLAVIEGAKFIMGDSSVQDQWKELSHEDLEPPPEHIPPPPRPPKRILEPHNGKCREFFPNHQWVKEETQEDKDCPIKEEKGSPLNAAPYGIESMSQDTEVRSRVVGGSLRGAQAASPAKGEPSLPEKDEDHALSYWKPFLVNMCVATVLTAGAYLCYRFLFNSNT
In words: Inhibitory concentration against PTP1B lusing lck-10mer as substrate.

Test [8] has as its target T1, Tyrosine-protein phosphatase non-receptor type 13. Nature of the test: Inhibitory concentration against FAP-1 using pNPP as substrate.
Test [9] concerns the target T2, Receptor-type tyrosine-protein phosphatase C. Nature of the test: Inhibitory concentration against CD45 protein-tyrosine phosphatase using lck-10 mer as substrate.
Test [10] addresses T3, Tyrosine-protein phosphatase non-receptor type 1. In words: Inhibitory concentration against PTP1B using lck as substrate.
Test [11] addresses T2, Receptor-type tyrosine-protein phosphatase C. In words: Inhibitory concentration against CD45 protein-tyrosine phosphatase pNPP.
Test [12] shares this target. Nature of the test: In vitro inhibitory activity against the cytosolic portion of CD45 protein-tyrosine phosphatase using pNPP as the substrate.

Chain of Procathepsin L (P07711 whole entry): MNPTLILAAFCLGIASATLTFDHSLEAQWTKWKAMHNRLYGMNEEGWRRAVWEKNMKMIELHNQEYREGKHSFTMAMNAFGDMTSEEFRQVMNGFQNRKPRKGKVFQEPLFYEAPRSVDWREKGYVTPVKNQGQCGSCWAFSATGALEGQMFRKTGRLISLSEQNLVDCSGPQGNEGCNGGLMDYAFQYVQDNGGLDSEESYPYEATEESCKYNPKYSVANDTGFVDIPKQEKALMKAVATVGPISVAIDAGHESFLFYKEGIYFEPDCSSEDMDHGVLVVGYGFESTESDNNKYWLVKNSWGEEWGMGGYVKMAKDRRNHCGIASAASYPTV

Take `O=C(O)CNC(=O)c1ccc2c(c1)C(=O)C(=O)c1ccccc1-2`: the 50% inhibitory concentration (IC50) against Cathepsin S was more than 10 µM; against Cathepsin B, more than 10 µM; in test [1] it was 15 µM; in test [2], more than 30 µM; in the test on T-cell [4], 4.4 µM; against Procathepsin L, 0.9 µM. Besides, in test [5], the IC50 was found to be 1.9 µM. This molecule returned a CC50 in the test with T-cell [3] of more than 30 µM.

On to `Nc1ccc2c(c1)C(=O)C(=O)c1ccccc1-2`, for which the IC50 on Cathepsin S was 6 µM; against Cathepsin B, more than 10 µM; against Procathepsin L it was 0.6 µM; in test [6], more than 30 µM; in [7], more than 30 µM; in test [8], 4.7 µM. Moreover, the midpoint of cytotoxicity in the test with T-cell [3], the CC50, lay at 5 µM.

Turning to `COC(=O)CCCCCCC(=O)Nc1ccc2c(c1)C(=O)C(=O)c1ccccc1-2`, the half-inhibitory concentration (IC50) against Cathepsin S is more than 10 µM; against Cathepsin B, more than 10 µM; in test [1], 9.9 µM; in test [2], more than 30 µM; against Procathepsin L, more than 10 µM. The CC50 with T-cell [3] came out at 14 µM.

Consider `O=C1C(=O)c2cccnc2-c2ccccc21`, for which the half-inhibitory concentration (IC50) was 0.4 µM on Cathepsin S; more than 10 µM on Cathepsin B; 14 µM in test [1]; more than 30 µM in [2]; 0.2 µM in the test with T-cell [4]; 0.6 µM against Procathepsin L. The IC50 was 3.1 µM in test [9], more than 30 µM in test [10] and 1.4 µM in test [11]. In the test with T-cell [3], the CC50 worked out at 2.4 µM.

Turning to `O=C(Nc1ccc2c(c1)C(=O)C(=O)c1ccccc1-2)c1ccccc1F`, the half-maximal inhibitory concentration (IC50) is 9 µM against Cathepsin S; more than 10 µM on Cathepsin B; 0.6 µM in test [1]; 20 µM in test [2]; 3.1 µM in the test with T-cell [4]; 0.4 µM on Procathepsin L. Also, the IC50 in [9] amounted to 11 µM; in test [10] it was 18 µM; in test [11], 0.6 µM. The CC50 in the test with T-cell [3] turned out to be 20 µM.

In the case of `CC(C)(C)C(=O)Nc1ccc2c(c1)C(=O)C(=O)c1ccccc1-2`, the half-maximal inhibitory concentration (IC50) against Cathepsin S is 0.4 µM; at Cathepsin B, more than 10 µM; in [1], 7 µM; in test [2] it was more than 30 µM; against Procathepsin L it was 0.5 µM; in test [9], 3.8 µM. For the same molecule, the IC50 in test [10] was more than 30 µM. This molecule registered a CC50 in the test on T-cell [3] of 3.5 µM.

Regarding `O=C(Nc1ccc2c(c1)-c1ccccc1C(=O)C2=O)c1ccccc1F`, the IC50 in test [12] is 1.2 µM; in the test on T-cell [4], 2.9 µM; in test [9] it was 5.8 µM; in [10], more than 30 µM. In addition, the CC50 with T-cell [3] stood at 15 µM.

Turning to `COC(=O)CCC(=O)Nc1cccc2c1C(=O)C(=O)c1ccccc1-2`, the IC50 was more than 10 µM on Cathepsin B, 4.4 µM in [1], more than 30 µM in test [2] and 0.5 µM in the test on T-cell [4]. The CC50 in the test on T-cell [3] was determined as 9 µM.

For `COC(=O)CCC(=O)Nc1ccc2c(c1)C(=O)C(=O)c1cc(NC(=O)CCC(=O)OC)ccc1-2`, the IC50 against Cathepsin S was more than 10 µM; against Cathepsin B, more than 10 µM; in test [1] it was 12 µM; in test [2], more than 30 µM; against Procathepsin L, 5.4 µM; in [9] it was 2.9 µM. This molecule also displayed a CC50 in the test with T-cell [3] of 7 µM.

The term IC50 denotes the midpoint of a concentration-inhibition curve. Read a low IC50 as inhibition by little substance. As a reminder, the CC50 is the concentration giving 50% cytotoxicity. A low value points to greater toxicity to the cells.
